Laboratory results: ChEMBL document CHEMBL2177088, “Melittin suppresses VEGF-A-induced tumor growth by blocking VEGFR-2 and the COX-2-mediated MAPK signaling pathway” (J Nat Prod, 2012)
pIC50: −log10 of the molar value. Activity calls are given as the source filed them. No cut-off for these calls is given here.

How the values were obtained:
Mus musculus [1] = experiment: Toxicity in VEGFA-stimulated mouse highly metastatic LLC cells xenografted C57BL/6 mouse assessed as hair loss at 0.5 to 5 mg/kg, sc qd for 7 days; assay type: organism-based; set-up: dose 0.5-5 mg/kg, route subcutaneous; conditions: in vivo, 168 h
[2] = target: T1, MAP kinase p38 (Homo sapiens) (UniProt O15264+Q15759+Q16539+P53778); experiment: Increase of VEGFA-stimulated p38 phosphorylation in HUVEC by Western blot analysis in presence of p38 inhibitor SB203580; assay type: protein assay
How it was run: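 VEGF-A-HUVECs were pretreated 30 min with SB203580 before the compound was added. Lysates with phosphatase inhibitors (10 μg/lane) were separated by 10% SDS-PAGE and immunoblotted (1:1000) for phospho-p38 and total p38, detected by HRP-ECL.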

[3] = Cytotoxicity against HUVEC assessed as cell viability at 5 uM after 48 hrs by MTT assay relative to control; assay type: cell-based; conditions: human, HUVEC cells; read-out: Activity
How it was run: (§1)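 Native (non-transfected) HUVECs were seeded at 1 × 10^4 cells/well on 0.1% gelatin in complete M199 for 24 h. They were then exposed to 1, 5, 10, 20 or 40 μM in serum-free M199 for 48 h at 37 °C. MTT was added for 3 h and formazan dissolved in 2-propanol. After centrifugation, supernatant absorbance was read at 570 nm and expressed as % of control. Three independent experiments in triplicate.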

[4] = target: T1, MAP kinase p38 (Homo sapiens); experiment: Increase of VEGFA-stimulated p38 phosphorylation in HUVEC by Western blot analysis; assay type: protein assay
How it was run: (§2)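 VEGF-A-HUVECs exposed to 1, 5 or 10 μM were lysed with protease and phosphatase inhibitors (1 mM NaF, 1 mM Na3VO4). Lysates (10 μg/lane) were run on 10% SDS-PAGE and immunoblotted (1:1000) for phospho- and total ERK1/2, JNK and p38, detected by HRP-ECL.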

Mus musculus [5] = experiment: Toxicity in VEGFA-stimulated mouse highly metastatic LLC cells xenografted C57BL/6 mouse assessed as hair loss at 0.5 to 5 mg/kg, sc qd for 18 days; assay type: organism-based; set-up: dose 0.5-5 mg/kg, route subcutaneous; conditions: in vivo, 432 h
How it was run: (§3)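 C57BL/6 mice bearing sc right-flank VEGF-A-hm LLC tumours (1 × 10^6 cells) were dosed sc at 0.5 or 5 mg/kg from day 12 after inoculation, over the 18-day growth study. Animals were monitored for body weight loss, lethargy, hair loss and mortality.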

[6] = system: Lewis lung carcinoma cell line; experiment: Antitumor activity against VEGFA-stimulated mouse highly metastatic LLC cells xenografted in C57BL/6 mouse assessed as reduction of tumor weight at 5 mg/kg, […] relative to control; assay type: functional; set-up: scale not given: the % may be the effect or the level left; conditions: route subcutaneous
[7] = Cytotoxicity against HUVEC assessed as cell viability at 40 uM after 48 hrs by MTT assay relative to control; assay type: cell-based; conditions: human, HUVEC cells; read-out: Activity; how it was run: as §1
[8] = Cytotoxicity against HUVEC assessed as cell viability at 20 uM after 48 hrs by MTT assay relative to control; assay type: cell-based; conditions: human, HUVEC cells; read-out: Activity; how it was run: as §1
HUVEC [9] = experiment: Antiangiogenic activity against VEGFA-stimulated capillary differentiation in HUVEC after 18 hrs by matrigel assay; assay type: functional, cell-based; conditions: Homo sapiens
How it was run: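 VEGF-A-HUVECs (HUVECs stably transfected with pcDNA3.1 carrying mouse VEGF-A164, G418-selected) were plated at 1 × 10^5 cells on polymerised growth factor-reduced Matrigel (5 mg/mL) with 5, 10 or 20 μM. They were incubated 18 h at 37 °C, 5% CO2, then washed, fixed and photographed (100×). Tube area per random field was quantified by image analysis. Three experiments in triplicate; IC50 read from the dose curve.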

HUVEC [10] = experiment: Inhibition of VEGFA-stimulated PGE2 production in HUVEC at 5 to 20 uM after 24 hrs by ELISA; assay type: functional, cell-based; conditions: Homo sapiens
HUVEC [11] = experiment: Down regulation of COX2 expression in HUVEC at 5 to 20 uM after 24 hrs by Western blot analysis; assay type: functional, cell-based; conditions: Homo sapiens
Mus musculus [12] = experiment: Toxicity in VEGFA-stimulated mouse highly metastatic LLC cells xenografted C57BL/6 mouse assessed as lethargy at 0.5 to 5 mg/kg, sc qd for 18 days; assay type: organism-based; set-up: dose 0.5-5 mg/kg, route subcutaneous; conditions: in vivo, 432 h; how it was run: as §3
HUVEC [13] = experiment: Down regulation of VEGF-A expression in VEGFA-stimulated HUVEC at 5 to 20 uM after 24 hrs by Western blot analysis; assay type: functional, cell-based; conditions: Homo sapiens
Mus musculus [14] = experiment: Toxicity in VEGFA-stimulated mouse highly metastatic LLC cells xenografted C57BL/6 mouse assessed as mortality at 0.5 to 5 mg/kg, sc qd for 7 days; assay type: organism-based; set-up: dose 0.5-5 mg/kg, route subcutaneous; conditions: in vivo, 168 h
[15] = system: Lewis lung carcinoma cell line; experiment: Antitumor activity against VEGFA-stimulated mouse highly metastatic LLC cells xenografted in C57BL/6 mouse assessed as tumor growth inhibition at 0.5 mg/kg, […] relative to control; assay type: functional; conditions: sc, 432 h, route subcutaneous, read-out: TGI
Mus musculus [16] = experiment: Toxicity in VEGFA-stimulated mouse highly metastatic LLC cells xenografted C57BL/6 mouse assessed as lethargy at 0.5 to 5 mg/kg, sc qd for 7 days; assay type: organism-based; set-up: dose 0.5-5 mg/kg, route subcutaneous; conditions: in vivo, 168 h
HUVEC [17] = experiment: Down regulation of VEGFA-stimulated COX2 expression in HUVEC at 5 to 20 uM after 24 hrs by Western blot analysis in presence of p38 inhibitor SB203580; assay type: functional, cell-based; conditions: Homo sapiens
[18] = target: c-Jun N-terminal kinase, JNK (Homo sapiens) (UniProt P45983+P53779+P45984); experiment: Inhibition of VEGFA-stimulated JNK phosphorylation in HUVEC by Western blot analysis; assay type: cell-based; how it was run: as §2
HUVEC [19] = experiment: Down regulation of VEGFR2 expression in HUVEC at 5 to 20 uM after 24 hrs by Western blot analysis; assay type: functional, cell-based; conditions: Homo sapiens
HUVEC [20] = experiment: Down regulation of VEGFA-stimulated VEGF-A expression in HUVEC at 5 to 20 uM after 24 hrs by Western blot analysis in presence of p38 inhibitor SB203580; assay type: functional, cell-based; conditions: Homo sapiens
HUVEC [21] = experiment: Down regulation of VEGFR2 expression in VEGFA-stimulated HUVEC at 5 to 20 uM after 24 hrs by Western blot analysis; assay type: functional, cell-based; conditions: Homo sapiens
HUVEC [22] = experiment: Antiangiogenic activity against VEGFA-stimulated cell proliferation in HUVEC after 48 hrs by BrdU incorporation assay; assay type: functional, cell-based; conditions: Homo sapiens
HUVEC [23] = experiment: Down regulation of COX2 expression in VEGFA-stimulated HUVEC at 5 to 20 uM after 24 hrs by Western blot analysis; assay type: functional, cell-based; conditions: Homo sapiens
HUVEC [24] = experiment: Inhibition of VEGFA-stimulated VEGF production in HUVEC at 5 to 20 uM after 24 hrs by enzyme immunoassay; assay type: functional, cell-based; conditions: Homo sapiens
[25] = system: Lewis lung carcinoma cell line; experiment: Antiangiogenic activity against VEGFA-stimulated mouse highly metastatic LLC cells xenografted in C57BL/6 mouse assessed as reduction of vessel formation at 0.5 mg/kg, sc qd for 7 days relative to control; assay type: functional; set-up: scale not given: the % may be the effect or the level left; conditions: route subcutaneous
How it was run: (§4)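 VEGF-A-hm LLC cells (5 × 10^5 in 50 μL) were inoculated intradermally into the back skin of mice. Compound was given sc at 0.5 or 5 mg/kg/day for 7 days, starting day 3 after inoculation. Mice were killed on day 10 and the inoculated skin separated from underlying tissue. Only vessels directly supplying the tumour were counted under a dissecting microscope; reduction is versus untreated control.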

[26] = target: Mitogen-activated protein kinase; ERK1/ERK2 (Homo sapiens) (UniProt P27361+P28482); experiment: Inhibition of VEGFA-stimulated ERK1/2 phosphorylation in HUVEC by Western blot analysis; assay type: protein assay; how it was run: as §2
Mus musculus [27] = experiment: Toxicity in VEGFA-stimulated mouse highly metastatic LLC cells xenografted C57BL/6 mouse assessed as mortality at 0.5 to 5 mg/kg, sc qd for 18 days; assay type: organism-based; set-up: dose 0.5-5 mg/kg, route subcutaneous; conditions: in vivo, 432 h; how it was run: as §3
Mus musculus [28] = experiment: Toxicity in VEGFA-stimulated mouse highly metastatic LLC cells xenografted C57BL/6 mouse assessed as reduction of body weight at 0.5 to 5 mg/kg, sc qd for 18 days; assay type: organism-based; set-up: dose 0.5-5 mg/kg, route subcutaneous; conditions: in vivo, 432 h; how it was run: as §3
HUVEC [29] = experiment: Down regulation of VEGF-A expression in HUVEC at 5 to 20 uM after 24 hrs by Western blot analysis; assay type: functional, cell-based; conditions: Homo sapiens
[30] = system: Lewis lung carcinoma cell line; experiment: Antitumor activity against VEGFA-stimulated mouse highly metastatic LLC cells xenografted in C57BL/6 mouse assessed as reduction of tumor weight at 0.5 mg/kg, […] relative to control; assay type: functional; set-up: scale not given: the % may be the effect or the level left; conditions: route subcutaneous
[31] = Cytotoxicity against HUVEC assessed as cell viability at 1 uM after 48 hrs by MTT assay relative to control; assay type: cell-based; conditions: human, HUVEC cells; read-out: Activity; how it was run: as §1
[32] = Cytotoxicity against HUVEC assessed as cell viability at 10 uM after 48 hrs by MTT assay relative to control; assay type: cell-based; conditions: human, HUVEC cells; read-out: Activity; how it was run: as §1
[33] = system: Lewis lung carcinoma cell line; experiment: Antiangiogenic activity against VEGFA-stimulated mouse highly metastatic LLC cells xenografted in C57BL/6 mouse assessed as reduction of vessel formation at 5 mg/kg, sc qd for 7 days relative to control; assay type: functional; set-up: scale not given: the % may be the effect or the level left; conditions: route subcutaneous; how it was run: as §4
[34] = system: Lewis lung carcinoma cell line; experiment: Antitumor activity against VEGFA-stimulated mouse highly metastatic LLC cells xenografted in C57BL/6 mouse assessed as tumor growth inhibition at 5 mg/kg, […] relative to control; assay type: functional; conditions: sc, 432 h, route subcutaneous, read-out: TGI

Mitogen-activated protein kinase; ERK1/ERK2 (Homo sapiens), sequence (P27361 whole entry, looked up): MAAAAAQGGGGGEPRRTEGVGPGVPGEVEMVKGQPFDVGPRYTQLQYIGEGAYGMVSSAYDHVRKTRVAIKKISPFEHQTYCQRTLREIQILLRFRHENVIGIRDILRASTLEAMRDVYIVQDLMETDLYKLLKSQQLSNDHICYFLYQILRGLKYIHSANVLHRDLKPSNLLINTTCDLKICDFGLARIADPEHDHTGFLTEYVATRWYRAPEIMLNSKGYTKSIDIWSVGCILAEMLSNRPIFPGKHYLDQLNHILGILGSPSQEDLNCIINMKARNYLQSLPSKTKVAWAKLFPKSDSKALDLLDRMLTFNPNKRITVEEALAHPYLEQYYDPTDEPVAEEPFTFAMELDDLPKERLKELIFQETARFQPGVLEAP
Mitogen-activated protein kinase; ERK1/ERK2 (Homo sapiens), sequence (P28482 whole entry, looked up): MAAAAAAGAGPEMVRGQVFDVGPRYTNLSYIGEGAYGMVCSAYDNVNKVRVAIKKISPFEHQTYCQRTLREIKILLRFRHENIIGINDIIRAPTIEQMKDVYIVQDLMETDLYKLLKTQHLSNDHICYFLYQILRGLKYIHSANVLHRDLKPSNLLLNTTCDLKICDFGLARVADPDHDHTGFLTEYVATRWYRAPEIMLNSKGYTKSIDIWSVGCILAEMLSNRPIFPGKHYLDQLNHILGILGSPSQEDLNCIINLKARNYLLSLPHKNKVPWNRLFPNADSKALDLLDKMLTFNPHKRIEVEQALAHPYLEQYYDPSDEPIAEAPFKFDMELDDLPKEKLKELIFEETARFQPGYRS

## CC[C@H](C)[C@H](NC(=O)CN)C(=O)NCC(=O)N[C@@H](C)C(=O)N[C@H](C(=O)N[C@@H](CC(C)C)C(=O)N[C@@H](CCCCN)C(=O)N[C@H](C(=O)N[C@@H](CC(C)C)C(=O)N[C@H](C(=O)N[C@H](C(=O)NCC(=O)N[C@@H](CC(C)C)C(=O)N1CCC[C@H]1C(=O)N[C@@H](C)C(=O)N[C@@H](CC(C)C)C(=O)N[C@H](C(=O)N[C@@H](CO)C(=O)N[C@@H](Cc1c[nH]c2ccccc12)C(=O)N[C@H](C(=O)N[C@@H](CCCCN)C(=O)N[C@@H](CCCNC(=N)N)C(=O)N[C@@H](CCCCN)C(=O)N[C@@H](CCCNC(=N)N)C(=O)N[C@@H](CCC(N)=O)C(=O)N[C@@H](CCC(N)=O)C(N)=O)[C@@H](C)CC)[C@@H](C)CC)[C@@H](C)O)[C@@H](C)O)C(C)C)C(C)C [MELITTIN]
Mus musculus [1]
  Activity: Non-toxic
[2]
  Activity: inactive
[3]
  viability at 48 h, 5 µM: 98.9%
[4]
  Activity: Dose-dependent effect
Mus musculus [5]
  Activity: Non-toxic
[6]
  Activity: 91%
[7]
  viability at 48 h, 40 µM: 96.5%
[8]
  viability at 48 h, 20 µM: 98.5%
HUVEC [9]
  pIC50: 4.89
  inhibition: Dose-dependent effect
HUVEC [10]
  inhibition: Active
HUVEC [11]
  Activity: inactive
Mus musculus [12]
  Activity: Non-toxic
HUVEC [13]
  Activity: Active
Mus musculus [14]
  Activity: Non-toxic
[15]
  inhibition in vivo at 0.5 mg/kg: 25%
Mus musculus [16]
  Activity: Non-toxic
HUVEC [17]
  Activity: inactive
[18]
  inhibition: Active
HUVEC [19]
  Activity: inactive
HUVEC [20]
  Activity: inactive
HUVEC [21]
  Activity: Active
HUVEC [22]
  pIC50: 4.74
  inhibition: Dose-dependent effect
HUVEC [23]
  Activity: Active
HUVEC [24]
  inhibition: Active
[25]
  Activity: 52%
[26]
  inhibition: Dose-dependent effect
Mus musculus [27]
  Activity: Non-toxic
Mus musculus [28]
  Activity: Non-toxic
HUVEC [29]
  Activity: inactive
[30]
  Activity: 60%
[31]
  viability at 48 h, 1 µM: 104%
[32]
  viability at 48 h, 10 µM: 99.4%
[33]
  Activity: 59%
[34]
  inhibition in vivo at 5 mg/kg: 57%

## CS(=O)(=O)Nc1ccc([N+](=O)[O-])cc1OC1CCCCC1 [NS-398]
HUVEC [9]
  inhibition: Active
HUVEC [22]
  inhibition: Active
[33]
  Activity: 22%
[34]
  inhibition in vivo at 5 mg/kg: 42%
